The source made the active and inactive calls. The calls are words filed in the database; no cut-off is given here.
Key:
Quadruplex DNA [1] = assay: Binding affinity to telomeric Telo21 G-quadruplex DNA (unknown origin) assessed as equilibrium binding constant at 5 uM at 25 degreeC by […]; assay type: nucleic-acid assay
In short: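 Fluorescence titration: ligand at 5 μM in 10 mM Tris-HCl, pH 7.4, with 60 mM KCl, 25 °C. DNA was added slowly until saturation. Keq was obtained by nonlinear fitting of F/F0 to an independent-site model.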

[2] = Water solubility of compound at 25 degreeC; assay type: physicochemical
In short: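 Solubility in water measured at 25 °C.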

Quadruplex DNA [3] = assay: Stabilization of telomeric Htg24 G-quadruplex DNA (unknown origin) assessed as inhibition of DNA amplification at 20 uM by PCR analysis; assay type: nucleic-acid assay
In short: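 Taq polymerase stop assay: Htg24 or its non-G4 mutant template (5 μM) with 2 μM of each oligomer, […] and ligand at 0–20 μM. Cycling was 94 °C for 5 min, then 30 cycles of 94/56/72 °C at 30 s each. Products were resolved on 15% PAGE and stained with SYBR Gold.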

rRNA = assay: Binding affinity to rRNA (unknown origin) assessed as equilibrium binding constant at 5 uM at 25 degreeC […]; assay type: nucleic-acid assay
In short: (§1)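 Fluorescence titration: ligand 5 μM in 10 mM Tris-HCl pH 7.4 with 60 mM KCl, nucleic acid added until saturation, 25 °C. Keq from nonlinear fit of F/F0 to an independent-site model.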

Quadruplex DNA [4] = assay: Binding affinity to telomeric Htg24 G-quadruplex DNA (unknown origin) assessed as fluorescence quantum yield by fluorescence spectrophotometric method; assay type: nucleic-acid assay
In short: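 Fluorescence quantum yield determined against fluorescein (Φ = 0.95) in 1% NaOH ethanol. Five increasing ligand concentrations added to fixed DNA, with absorbance and emission recorded for each.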

Quadruplex DNA [5] = assay: Binding affinity to telomeric Htg24 G-quadruplex DNA (unknown origin) assessed as emission wavelength at 480 to 483 nm at pH 7.4 by spectrophotometric method; assay type: nucleic-acid assay
HeLa [6] = assay: Downregulation of hTERT mRNA expression in human HeLa cells at 5 to 20 uM by qRT-PCR analysis; assay type: functional, cell-based; conditions: dose 5-20 µM
In short: (§2)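 HeLa cells were treated with graded compound concentrations, then incubated 36 h. RNA was extracted with Trizol/chloroform, reverse transcribed and quantified by qRT-PCR. GAPDH served as internal control, with relative expression by the ΔΔCt method; three independent experiments, mean ± SD.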

HeLa [7] = assay: Downregulation of hTERC mRNA expression in human HeLa cells at 5 to 20 uM by qRT-PCR analysis; assay type: functional, cell-based; conditions: dose 5-20 µM; in short: as §2
PC-3 = assay: Antiproliferative activity against human PC-3 cells assessed as reduction in cell viability […] by MTT assay; assay type: functional, cell-based
HepG2 = assay: Antiproliferative activity against human HepG2 cells assessed as reduction in cell viability […] by MTT assay; assay type: functional, cell-based
MCF7 = assay: Antiproliferative activity against human MCF7 cells assessed as reduction in cell viability […] by MTT assay; assay type: functional, cell-based
U-87 MG = assay: Antiproliferative activity against human U87 cells assessed as reduction in cell viability […] by MTT assay; assay type: functional, cell-based, U-87MG ATCC
HeLa [8] = assay: Antiproliferative activity against human HeLa cells assessed as reduction in cell viability […] by MTT assay; assay type: functional, cell-based
16HBE14o- = assay: Cytotoxicity against human 16HBE14o- cells assessed as cell viability incubated for 48 hrs by MTT assay; assay type: cell-based; conditions: 36 h, in the assay text read “36 hrs” for “48 hrs”
In short: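 Cells were plated and grown 48 h at 37 °C, 5% CO2, in DMEM with 10% FBS. They were then given graded ligand concentrations for 36 h and treated with MTT (5 mg/ml) for 4 h in the dark. Formazan was dissolved in DMSO and absorbance read at 577 nm. IC50 was taken from a sigmoidal dose–response fit; three independent experiments.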

Quadruplex DNA [9] = assay: Binding affinity to telomeric Htg24 G-quadruplex DNA (unknown origin) assessed as stroke shift under at 480 to 483 nm at pH 7.4 by spectrophotometric method
DNA = assay: Binding affinity to ds26 DNA (unknown origin) assessed as equilibrium binding constant at 5 uM at 25 degreeC by […]; assay type: nucleic-acid assay; in short: as §1
Quadruplex DNA [10] = assay: Binding affinity to c-myc promoter G-quadruplex DNA Pu22 (unknown origin) assessed as equilibrium binding constant at 5 uM at 25 degreeC by […]; assay type: nucleic-acid assay; in short: as §1
Quadruplex DNA [11] = assay: Binding affinity to telomeric Htg24 G-quadruplex DNA (unknown origin) assessed as equilibrium binding constant at 5 uM at 25 degreeC by […]; assay type: nucleic-acid assay; in short: as §1
HeLa [12] = assay: Induction of cellular senescence in human HeLa cells assessed as positive SA-beta-Gal cells at 0.5 to 4 uM incubated for 18 days by inverted fluorescence microscopic analysis; assay type: functional, cell-based; conditions: dose 0.5-4 µM, time 18.0 day
In short: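 HeLa cells were exposed to compound for 18 days, with drug-containing medium replaced every three days. Cells were then fixed 15 min at room temperature and stained for β-galactosidase at 37 °C overnight. Stained cells were examined under an inverted microscope.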

Quadruplex DNA [13] = assay: Displacement of 2-((E)-4-(Dimethylamino)styryl)-1-methyl-4-((Z)-(3-(3-morpholinopropyl)benzo[d]thiazol-2(3H)-ylidene)methyl)quinolin-1-ium iodide from telomeric Htg24 G4 quadruplex DNA in human U87 cells assessed as decrease in fluorescence intensity at 5 to 20 uM by competition binding assay; assay type: cell-based; conditions: dose 5-20 µM
In short: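 Live U87 cells were stained with probe at 5 μM plus DAPI and co-treated with BRACO19 at 5, 10, 15 or 20 μM. Confocal imaging used excitation at 488 or 571 nm for the probe and 402 nm for DAPI. Nuclear spot intensity was compared across concentrations.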

Row | Kb (Quadruplex DNA [1]) [M⁻¹] | solubility [2] [µM] | Activity (Quadruplex DNA [3]) | Kb (rRNA) [M⁻¹] | Kb (DNA) [M⁻¹] | Kb (Quadruplex DNA [10]) [M⁻¹] | Kb (Quadruplex DNA [11]) [M⁻¹] | SMILES | Activity (HeLa [6]) | Activity (HeLa [7]) | further results
1 | 965000 | 167 | – | – | – | – | – | C[n+]1c(/C=C/c2ccc(O)cc2)cc(/C=C2\Sc3ccccc3N2CCCN2CCOCC2)c2ccccc21.[I-] | – | – | –
2 | – | 105 | Active | 840000 | – | – | – | CC1CCN(CCCN2/C(=C/c3cc(/C=C/c4ccc(N(C)C)cc4)[n+](C)c4ccccc34)Sc3ccccc32)CC1.[I-] | Active | Active | Activity (Quadruplex DNA [4]): 0.317; Activity (Quadruplex DNA [5]): 648 nm; IC50 (PC-3): 14.6 µM; IC50 (HepG2): 11 µM; IC50 (MCF7): 12.6 µM; IC50 (U-87 MG): 14.7 µM; IC50 (HeLa [8]): 21.2 µM; IC50 (16HBE14o-): 34.8 µM; Activity (Quadruplex DNA [9]): 165 nm
3 | 650000 | 98.4 | – | 787000 | 755000 | 766000 | 689000 | CSc1ccc(/C=C/c2cc(/C=C3\Sc4ccccc4N3CCCN3CCC(C)CC3)c3ccccc3[n+]2C)cc1.[I-] | – | – | –
4 | 785000 | 77.2 | – | – | 154000 | 907000 | 722000 | CC1CCN(CCCN2/C(=C/c3cc(/C=C/c4ccc(N(c5ccccc5)c5ccccc5)cc4)[n+](C)c4ccccc34)Sc3ccccc32)CC1.[I-] | – | – | –
5 | 301000 | 87.3 | inactive | 764000 | 657000 | 486000 | 325000 | CSc1ccc(/C=C/c2cc(/C=C3\Sc4ccccc4N3CCCN3CCOCC3)c3ccccc3[n+]2C)cc1.[I-] | inactive | inactive | IC50 (PC-3): 91.1 µM; IC50 (HepG2): 96.5 µM; IC50 (MCF7): 105 µM; IC50 (U-87 MG): 96.8 µM; IC50 (HeLa [8]): 90.3 µM; IC50 (16HBE14o-): 58 µM
6 | 722000 | 83 | – | 501000 | 379000 | 443000 | 505000 | C[n+]1c(/C=C/c2ccc(C#N)cc2)cc(/C=C2\Sc3ccccc3N2CCCN2CCOCC2)c2ccccc21.[I-] | – | – | –
7 | 957000 | 82.7 | – | 786000 | – | 983000 | 902000 | CC1CCN(CCCN2/C(=C/c3cc(/C=C/c4ccc(C#N)cc4)[n+](C)c4ccccc34)Sc3ccccc32)CC1.[I-] | – | – | –
8 | – | – | Active | – | – | – | – | CN(C)c1ccc(Nc2c3ccc(NC(=O)CCN4CCCC4)cc3nc3cc(NC(=O)CCN4CCCC4)ccc23)cc1 | Active | Active | Activity (HeLa [12]): Active; Activity (Quadruplex DNA [13]): Active
9 | 523000 | 70.7 | – | – | 272000 | 645000 | 490000 | C[n+]1c(/C=C/c2ccc(N(c3ccccc3)c3ccccc3)cc2)cc(/C=C2\Sc3ccccc3N2CCCN2CCOCC2)c2ccccc21.[I-] | – | – | –
10 | – | 147 | – | – | – | 550000 | – | CC1CCN(CCCN2/C(=C/c3cc(/C=C/c4ccc(O)cc4)[n+](C)c4ccccc34)Sc3ccccc32)CC1.[I-] | – | – | –

Source: ChEMBL document CHEMBL4834396, “Molecular Recognition and Imaging of Human Telomeric G-Quadruplex DNA in Live Cells: A Systematic Advancement of Thiazole Orange Scaffold To Enhance Binding Specificity and Inhibition of Gene Expression” (J Med Chem, 2021)
